Experimental data reported in ChEMBL document CHEMBL4425103, “Diving into the Water: Inducible Binding Conformations for BRD4, TAF1(2), BRD9, and CECR2 Bromodomains” (J Med Chem, 2016).

How the values were obtained:
[1] = organism: Homo sapiens; assay: Selectivity index, ratio of IC50 for recombinant His-tagged CBP (unknown origin) to IC50 for recombinant His-tagged CECR2 (unknown origin)
Outline: (§1)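 Protein and then probe were added, 10 min each. Anti-His-europium (0.2 nM) plus SA-APC was read after 40 min. 10-point titrations (N=2), ≥2 independent runs, 4-parameter Hill fit. Index is the ratio of the two IC50s.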

[2] = molecular target: T1, Transcription initiation factor TFIID subunit 1 (Homo sapiens, UniProt P21675); assay: Inhibition of recombinant His-tagged TAF1 isoform-1 (unknown origin) using biotinylated ligand incubated for 10 mins by TR-FRET assay
[3] = organism: Homo sapiens; assay: Selectivity index, ratio of IC50 for recombinant His-tagged TAF1 isoform-1 (unknown origin) to IC50 for recombinant His-tagged CECR2 (unknown origin); outline: as §1
[4] = molecular target: T1, Transcription initiation factor TFIID subunit 1; assay: Inhibition of recombinant His-tagged TAF1 isoform-2 (unknown origin) using biotinylated ligand incubated for 10 mins by TR-FRET assay
[5] = organism: Homo sapiens; assay: Selectivity index, ratio of IC50 for recombinant His-tagged BRPF1 (unknown origin) to IC50 for recombinant His-tagged CECR2 (unknown origin); outline: as §1
[6] = organism: Homo sapiens; assay: Selectivity index, ratio of IC50 for recombinant His-tagged […] (unknown origin) to IC50 for recombinant His-tagged CECR2 (unknown origin); outline: as §1
[7] = organism: Homo sapiens; assay: Selectivity index, ratio of IC50 for recombinant His-tagged BRD4 bromodomain1 to IC50 for recombinant His-tagged CECR2 (unknown origin); outline: as §1
[8] = molecular target: Bromodomain-containing protein 4 (Homo sapiens, UniProt O60885); assay: Inhibition of recombinant His-tagged BRD4 bromodomain1 (unknown origin) using biotinylated ligand incubated for 10 mins by TR-FRET assay
[9] = molecular target: T2, Bromodomain-containing protein 9 (Homo sapiens, UniProt Q9H8M2); assay: Displacement of biotinylated JQ1 analog from recombinant His-tagged BRD9 (unknown origin) incubated for 10 mins by TR-FRET assay
T2 sequence (Q9H8M2 whole entry): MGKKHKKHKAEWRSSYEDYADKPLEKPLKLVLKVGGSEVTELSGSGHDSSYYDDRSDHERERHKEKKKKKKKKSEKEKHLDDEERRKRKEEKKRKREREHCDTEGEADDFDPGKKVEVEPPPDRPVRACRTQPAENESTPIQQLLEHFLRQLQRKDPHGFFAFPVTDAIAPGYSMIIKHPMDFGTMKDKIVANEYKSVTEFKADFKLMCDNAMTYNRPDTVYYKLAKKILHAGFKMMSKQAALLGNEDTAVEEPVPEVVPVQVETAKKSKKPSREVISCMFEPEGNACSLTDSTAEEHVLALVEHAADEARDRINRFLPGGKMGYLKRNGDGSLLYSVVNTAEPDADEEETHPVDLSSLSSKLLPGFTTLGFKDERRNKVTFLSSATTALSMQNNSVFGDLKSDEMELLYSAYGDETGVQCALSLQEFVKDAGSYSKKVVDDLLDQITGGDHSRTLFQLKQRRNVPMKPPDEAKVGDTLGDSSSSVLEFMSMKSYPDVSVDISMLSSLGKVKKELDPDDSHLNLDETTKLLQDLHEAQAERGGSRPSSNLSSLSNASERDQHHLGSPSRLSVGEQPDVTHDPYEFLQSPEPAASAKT

[10] = organism: Homo sapiens; assay: Selectivity index, ratio of IC50 for recombinant His-tagged BRD4 bromodomain2 to IC50 for recombinant His-tagged CECR2 (unknown origin); outline: as §1
[11] = molecular target: Histone acetyltransferase p300 (Homo sapiens, UniProt Q09472); assay: Binding affinity to human partial length EP300 expressed in bacterial expression system by BROMOscan assay
[12] = molecular target: SWI/SNF-related matrix-associated actin-dependent regulator of chromatin subfamily A member 2 (Homo sapiens, UniProt P51531); assay: Binding affinity to human partial length SMARCA2 expressed in bacterial expression system by BROMOscan assay
[13] = molecular target: SWI/SNF-related matrix-associated actin-dependent regulator of chromatin subfamily A member 4 (Homo sapiens, UniProt P51532); assay: Binding affinity to human partial length SMARCA4 expressed in bacterial expression system by BROMOscan assay
Chain of SWI/SNF-related matrix-associated actin-dependent regulator of chromatin subfamily A member 4 (P51532 whole entry): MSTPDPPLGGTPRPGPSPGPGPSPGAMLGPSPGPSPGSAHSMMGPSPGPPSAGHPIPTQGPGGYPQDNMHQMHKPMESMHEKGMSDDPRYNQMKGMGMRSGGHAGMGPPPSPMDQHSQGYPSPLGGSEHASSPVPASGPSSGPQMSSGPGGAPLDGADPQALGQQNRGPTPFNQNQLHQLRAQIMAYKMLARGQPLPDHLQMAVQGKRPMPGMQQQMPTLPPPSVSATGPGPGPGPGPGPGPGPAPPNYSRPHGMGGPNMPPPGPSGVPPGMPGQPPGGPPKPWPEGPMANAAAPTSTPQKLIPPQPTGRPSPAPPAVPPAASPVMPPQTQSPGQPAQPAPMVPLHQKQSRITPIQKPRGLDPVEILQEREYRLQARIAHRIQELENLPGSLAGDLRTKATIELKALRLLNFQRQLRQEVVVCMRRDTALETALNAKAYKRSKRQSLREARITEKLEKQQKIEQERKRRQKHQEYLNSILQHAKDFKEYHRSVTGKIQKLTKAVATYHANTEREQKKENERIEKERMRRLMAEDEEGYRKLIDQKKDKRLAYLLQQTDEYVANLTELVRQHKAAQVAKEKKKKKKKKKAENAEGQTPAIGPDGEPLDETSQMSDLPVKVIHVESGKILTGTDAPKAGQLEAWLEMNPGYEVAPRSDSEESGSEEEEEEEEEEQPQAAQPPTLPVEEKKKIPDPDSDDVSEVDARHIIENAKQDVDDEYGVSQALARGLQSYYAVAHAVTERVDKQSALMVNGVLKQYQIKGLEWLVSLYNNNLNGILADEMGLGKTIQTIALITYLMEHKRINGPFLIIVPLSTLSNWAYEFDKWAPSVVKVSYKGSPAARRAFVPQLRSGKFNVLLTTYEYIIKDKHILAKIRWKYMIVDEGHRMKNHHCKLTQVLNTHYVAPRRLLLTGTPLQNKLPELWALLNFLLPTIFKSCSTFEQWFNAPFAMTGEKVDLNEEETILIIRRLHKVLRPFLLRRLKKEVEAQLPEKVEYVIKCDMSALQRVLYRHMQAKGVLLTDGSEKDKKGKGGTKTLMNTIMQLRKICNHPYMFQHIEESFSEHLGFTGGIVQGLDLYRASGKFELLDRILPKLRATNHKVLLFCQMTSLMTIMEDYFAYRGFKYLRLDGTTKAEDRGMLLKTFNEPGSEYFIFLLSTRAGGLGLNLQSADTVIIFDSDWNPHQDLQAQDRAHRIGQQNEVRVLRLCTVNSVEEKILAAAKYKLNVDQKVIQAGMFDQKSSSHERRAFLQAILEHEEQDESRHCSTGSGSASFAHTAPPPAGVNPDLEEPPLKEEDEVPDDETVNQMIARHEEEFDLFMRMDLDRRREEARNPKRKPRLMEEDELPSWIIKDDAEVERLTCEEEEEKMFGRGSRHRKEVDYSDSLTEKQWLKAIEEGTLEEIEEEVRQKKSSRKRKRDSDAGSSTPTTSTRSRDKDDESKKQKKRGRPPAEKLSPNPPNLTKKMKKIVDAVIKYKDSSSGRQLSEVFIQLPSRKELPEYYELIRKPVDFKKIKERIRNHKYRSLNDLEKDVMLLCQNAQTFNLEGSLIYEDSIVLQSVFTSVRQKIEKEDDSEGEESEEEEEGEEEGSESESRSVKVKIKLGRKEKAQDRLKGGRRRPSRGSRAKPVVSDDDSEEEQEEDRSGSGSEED

T1 sequence (P21675 whole entry, canonical isoform): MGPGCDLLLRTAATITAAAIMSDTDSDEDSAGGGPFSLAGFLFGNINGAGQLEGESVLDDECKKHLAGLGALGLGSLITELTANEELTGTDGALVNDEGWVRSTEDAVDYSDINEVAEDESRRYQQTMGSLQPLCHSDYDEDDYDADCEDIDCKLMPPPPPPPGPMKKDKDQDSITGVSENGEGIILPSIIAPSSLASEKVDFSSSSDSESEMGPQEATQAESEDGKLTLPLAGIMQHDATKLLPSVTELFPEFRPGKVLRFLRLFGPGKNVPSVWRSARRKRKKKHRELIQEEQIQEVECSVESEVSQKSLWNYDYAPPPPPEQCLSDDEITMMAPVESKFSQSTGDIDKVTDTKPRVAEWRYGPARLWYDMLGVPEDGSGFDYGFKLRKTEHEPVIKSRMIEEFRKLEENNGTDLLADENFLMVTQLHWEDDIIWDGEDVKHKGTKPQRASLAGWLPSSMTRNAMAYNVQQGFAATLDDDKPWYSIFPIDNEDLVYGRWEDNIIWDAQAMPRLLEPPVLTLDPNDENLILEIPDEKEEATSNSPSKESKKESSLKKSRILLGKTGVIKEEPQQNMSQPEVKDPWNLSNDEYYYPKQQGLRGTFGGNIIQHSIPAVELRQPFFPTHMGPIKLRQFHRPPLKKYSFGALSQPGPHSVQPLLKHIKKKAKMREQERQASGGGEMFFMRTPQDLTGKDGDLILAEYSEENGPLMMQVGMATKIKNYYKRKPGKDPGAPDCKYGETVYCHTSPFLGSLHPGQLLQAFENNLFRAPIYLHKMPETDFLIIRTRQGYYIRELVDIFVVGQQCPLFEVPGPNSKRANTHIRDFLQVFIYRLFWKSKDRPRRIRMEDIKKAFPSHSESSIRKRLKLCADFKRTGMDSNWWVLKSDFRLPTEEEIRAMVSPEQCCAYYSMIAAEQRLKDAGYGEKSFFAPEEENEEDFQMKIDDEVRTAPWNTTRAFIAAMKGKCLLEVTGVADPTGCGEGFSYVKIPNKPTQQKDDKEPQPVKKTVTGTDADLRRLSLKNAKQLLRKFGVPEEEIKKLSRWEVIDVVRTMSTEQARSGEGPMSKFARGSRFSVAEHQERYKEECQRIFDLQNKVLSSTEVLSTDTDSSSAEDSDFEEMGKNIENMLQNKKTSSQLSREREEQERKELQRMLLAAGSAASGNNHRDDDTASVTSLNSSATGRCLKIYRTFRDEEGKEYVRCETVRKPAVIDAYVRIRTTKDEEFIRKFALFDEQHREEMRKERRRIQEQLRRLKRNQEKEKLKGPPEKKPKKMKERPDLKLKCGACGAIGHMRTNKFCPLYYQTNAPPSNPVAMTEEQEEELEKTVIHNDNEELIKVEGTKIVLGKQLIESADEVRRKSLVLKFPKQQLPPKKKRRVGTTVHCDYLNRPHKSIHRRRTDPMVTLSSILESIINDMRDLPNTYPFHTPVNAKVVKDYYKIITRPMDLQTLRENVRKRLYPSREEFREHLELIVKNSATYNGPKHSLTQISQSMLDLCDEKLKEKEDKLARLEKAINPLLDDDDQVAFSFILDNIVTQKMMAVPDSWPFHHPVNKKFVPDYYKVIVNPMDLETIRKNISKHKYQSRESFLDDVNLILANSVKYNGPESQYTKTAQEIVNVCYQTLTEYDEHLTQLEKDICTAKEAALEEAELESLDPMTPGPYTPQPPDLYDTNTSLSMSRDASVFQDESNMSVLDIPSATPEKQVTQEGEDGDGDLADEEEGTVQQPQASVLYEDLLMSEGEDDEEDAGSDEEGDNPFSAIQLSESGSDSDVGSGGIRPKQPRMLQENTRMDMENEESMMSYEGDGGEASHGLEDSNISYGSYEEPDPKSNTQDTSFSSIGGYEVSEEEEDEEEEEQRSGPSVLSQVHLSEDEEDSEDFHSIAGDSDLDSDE
Chain of SWI/SNF-related matrix-associated actin-dependent regulator of chromatin subfamily A member 2 (P51531 whole entry): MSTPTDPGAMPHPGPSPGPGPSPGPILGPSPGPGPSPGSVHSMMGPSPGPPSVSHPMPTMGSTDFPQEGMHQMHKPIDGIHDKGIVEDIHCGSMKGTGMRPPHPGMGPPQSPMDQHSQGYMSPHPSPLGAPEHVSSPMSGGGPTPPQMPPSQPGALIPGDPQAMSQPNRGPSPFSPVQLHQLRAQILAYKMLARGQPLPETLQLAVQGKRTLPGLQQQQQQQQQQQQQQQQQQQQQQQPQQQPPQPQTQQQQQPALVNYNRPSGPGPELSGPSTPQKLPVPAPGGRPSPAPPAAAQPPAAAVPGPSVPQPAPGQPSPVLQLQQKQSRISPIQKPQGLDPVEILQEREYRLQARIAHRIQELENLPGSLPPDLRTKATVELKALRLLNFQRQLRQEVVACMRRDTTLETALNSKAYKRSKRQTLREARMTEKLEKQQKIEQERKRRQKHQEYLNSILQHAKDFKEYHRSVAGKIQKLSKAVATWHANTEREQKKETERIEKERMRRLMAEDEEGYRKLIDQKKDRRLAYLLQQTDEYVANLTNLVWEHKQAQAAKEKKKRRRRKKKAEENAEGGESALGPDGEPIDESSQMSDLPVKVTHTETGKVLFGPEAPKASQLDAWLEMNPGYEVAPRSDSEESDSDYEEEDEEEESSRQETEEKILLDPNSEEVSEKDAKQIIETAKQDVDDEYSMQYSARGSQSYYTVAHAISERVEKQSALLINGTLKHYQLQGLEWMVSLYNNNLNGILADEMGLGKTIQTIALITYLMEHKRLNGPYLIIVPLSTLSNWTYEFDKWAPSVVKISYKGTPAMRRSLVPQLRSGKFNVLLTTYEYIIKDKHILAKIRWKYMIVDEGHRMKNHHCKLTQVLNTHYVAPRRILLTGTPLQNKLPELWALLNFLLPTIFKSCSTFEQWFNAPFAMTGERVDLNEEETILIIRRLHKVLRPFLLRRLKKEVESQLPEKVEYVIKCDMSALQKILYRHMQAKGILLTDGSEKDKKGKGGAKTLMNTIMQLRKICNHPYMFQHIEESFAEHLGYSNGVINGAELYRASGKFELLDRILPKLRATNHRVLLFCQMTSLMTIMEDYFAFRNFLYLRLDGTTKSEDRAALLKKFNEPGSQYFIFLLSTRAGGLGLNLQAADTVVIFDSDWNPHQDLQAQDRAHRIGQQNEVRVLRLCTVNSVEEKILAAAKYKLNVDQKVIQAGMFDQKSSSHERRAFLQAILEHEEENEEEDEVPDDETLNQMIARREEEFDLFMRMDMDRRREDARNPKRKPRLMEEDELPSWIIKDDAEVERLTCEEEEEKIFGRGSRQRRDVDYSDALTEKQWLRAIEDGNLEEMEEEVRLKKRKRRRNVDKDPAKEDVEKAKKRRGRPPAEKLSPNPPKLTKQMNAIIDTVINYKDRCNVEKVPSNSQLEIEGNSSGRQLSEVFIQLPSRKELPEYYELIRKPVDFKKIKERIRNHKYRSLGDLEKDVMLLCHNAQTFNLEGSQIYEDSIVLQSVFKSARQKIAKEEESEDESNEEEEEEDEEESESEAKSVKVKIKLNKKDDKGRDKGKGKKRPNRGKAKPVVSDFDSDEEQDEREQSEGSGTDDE

| Ratio IC50 [1] | IC50 [2] | Ratio IC50 [3] | IC50 [4] | Ratio IC50 [5] | Ratio IC50 [6] | Ratio IC50 [7] | IC50 [8] | IC50 [9] | Ratio IC50 [10] | Kd [11] | Kd [12] | Kd [13] | SMILES |
| --- | --- | --- | --- | --- | --- | --- | --- | --- | --- | --- | --- | --- | --- |
| > 10 | > 20 µM | > 10 | 0.77 µM | > 10 | > 10 | > 10 | 6.3 µM | 0.29 µM | > 10 | – | – | – | C=CCn1cc(-c2cccc(C(=O)N(C)C)c2)c2cc[nH]c2c1=O |
| – | – | – | – | – | – | – | – | – | – | 0.27 µM | 6.7 µM | 9 µM | CN(C)C(=O)c1cccc(-c2cn(C)c(=O)c3[nH]ccc23)c1 |
